Laboratory results taken from BindingDB's records for doi:10.1021/jm00096a020 (University of California, 1992).
Several values for one entry are separate records, joined by “and”; a condition that tells them apart may be missing. Equal values may be shown once.

Assays:
[1] = system: HIV-2 protease; assay: Inhibitory concentration against HIV-2 protease
How it was run: (§1)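 Purified recombinant HIV PR activity was followed by cleavage of a decapeptide substrate. Incubation was 30–45 min at 37 °C, and hydrolysis products were quantified by HPLC.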

[2] = target: T1, Pol polyprotein (Human immunodeficiency virus 2, UniProt P88142); assay: ChEBML_159124
Source text: (§2) Inhibition of HIV-2 protease in 5%DMSO

[3] = target: T2, Human immunodeficiency virus type 1 protease (Human immunodeficiency virus 1, UniProt Q72874); assay: Inhibition of HIV-1 protease in 10% fetal calf serum(FCS)
How it was run: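 COS A6 cells, which constitutively release viral capsids, were exposed to inhibitor in Dulbecco's PBS for 15 min. An equal volume of medium with 10% FCS plus inhibitor was then added and incubation continued for 3.75 h. Capsids were isolated from the supernatant, and polyprotein processing was scored as p24 by ELISA.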

[4] = target: T2, Human immunodeficiency virus type 1 protease; assay: Inhibition of HIV-1 protease in 5%DMSO; how it was run: as §1
[5] = system: HIV-1 protease; assay: Inhibitory concentration against HIV-1 protease; how it was run: as §1
[6] = target: T1, Pol polyprotein; assay: as §2; how it was run: as §1
[7] = target: T2, Human immunodeficiency virus type 1 protease; assay: Binding affinity against HIV-1 protease
How it was run: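 Purified recombinant HIV-1 protease (6 × 10^-4 mg/mL) preincubated 1 min with inhibitor in 50 mM sodium acetate pH 5.5, 1 mM DTT, 1 mM EDTA, 1 M NaCl. Decapeptide substrate then added, 30–45 min at 37 °C. Activity read by HPLC quantitation of hydrolysis products. Inhibition plotted as a Dixon plot at several substrate concentrations.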

[8] = target: HIV-2 protease (Human immunodeficiency virus 2); assay: Inhibitory concentration against HIV-2 protease in the absence of DMSO
[9] = target: HIV-2 protease (Human immunodeficiency virus 2); assay: In vitro Inhibitory activity against HIV-2 protease in the presence of 5%DMSO
[10] = target: T2, Human immunodeficiency virus type 1 protease; assay: (§3) Inhibitory concentration against HIV-1 protease in the absence of DMSO
How it was run: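 The water-soluble dipotassium salt was tested against aspartyl proteases with no DMSO present, and IC50 values were determined.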

[11] = system: HIV-2 protease; assay: ChEBML_158058
Source text: In vitro Inhibitory activity against HIV-2 protease in the presence of 5%DMSO

[12] = target: T2, Human immunodeficiency virus type 1 protease; assay: ChEBML_79800; source text: as §3

T1 sequence (P88142 whole entry): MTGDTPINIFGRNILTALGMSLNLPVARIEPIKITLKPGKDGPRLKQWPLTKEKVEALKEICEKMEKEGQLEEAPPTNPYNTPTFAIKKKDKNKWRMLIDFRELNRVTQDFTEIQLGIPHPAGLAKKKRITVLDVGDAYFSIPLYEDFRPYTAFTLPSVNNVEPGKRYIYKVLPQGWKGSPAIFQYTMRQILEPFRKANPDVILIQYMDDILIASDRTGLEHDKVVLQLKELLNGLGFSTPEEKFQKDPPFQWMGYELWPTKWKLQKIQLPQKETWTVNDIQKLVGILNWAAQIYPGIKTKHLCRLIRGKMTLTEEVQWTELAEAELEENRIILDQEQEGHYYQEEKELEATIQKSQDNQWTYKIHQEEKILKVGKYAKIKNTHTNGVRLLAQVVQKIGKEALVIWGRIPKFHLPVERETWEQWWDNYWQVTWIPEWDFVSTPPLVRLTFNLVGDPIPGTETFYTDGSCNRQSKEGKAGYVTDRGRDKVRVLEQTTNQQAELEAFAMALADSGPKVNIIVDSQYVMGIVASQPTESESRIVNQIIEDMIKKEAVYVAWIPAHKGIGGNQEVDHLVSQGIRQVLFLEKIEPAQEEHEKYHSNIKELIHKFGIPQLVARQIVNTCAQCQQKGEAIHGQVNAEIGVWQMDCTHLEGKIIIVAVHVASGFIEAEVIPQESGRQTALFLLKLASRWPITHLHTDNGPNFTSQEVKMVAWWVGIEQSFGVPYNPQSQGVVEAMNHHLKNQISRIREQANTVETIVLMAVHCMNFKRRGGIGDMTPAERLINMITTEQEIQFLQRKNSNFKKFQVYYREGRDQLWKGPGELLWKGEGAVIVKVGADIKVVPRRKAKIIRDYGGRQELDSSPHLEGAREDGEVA

| SMILES | IC50 [1] [nM] | IC50 [2] [nM] | IC50 [3] | IC50 [4] [nM] | IC50 [5] [nM] | IC50 [6] [nM] | Ki [7] [nM] | IC50 [8] [nM] | IC50 [9] [nM] | IC50 [10] [nM] | IC50 [11] [nM] | IC50 [12] [nM] |
| --- | --- | --- | --- | --- | --- | --- | --- | --- | --- | --- | --- | --- |
| CC1=C(CCC(=O)O)c2cc3nc(cc4[nH]c(cc5[nH]c(cc1n2)c(C)c5C(COC(=O)C1=CCC1)OC(=O)C1=CCC1)c(C)c4C(COC(=O)C1=CCC1)OC(=O)C1=CCC1)C(C)=C3CCC(=O)O (stereo not drawn) |  |  | 10000 nM |  |  |  |  |  |  |  | 550 |  |
| CC1=C(CCC(=O)O)/C2=C/c3c(CCC(=O)O)c(C)c4[n]3[Co][n]3/c(c(C)c(C(COC(=O)C5=CC5)OC(=O)C5=CC5)/c3=C/C3=NC(=C\4)/C(C(COC(=O)C4=CC4)OC(=O)C4=CC4)=C3C)=C\C1=N2 (stereo not drawn) |  | 1500 | 25000 nM |  |  |  |  |  |  |  |  | 2250 |

Now from value to compound:

| IC50 [1] [nM] | IC50 [2] [nM] | IC50 [3] | IC50 [4] [nM] | IC50 [5] [nM] | IC50 [6] [nM] | Ki [7] [nM] | IC50 [8] [nM] | IC50 [9] [nM] | IC50 [10] [nM] | IC50 [11] [nM] | IC50 [12] [nM] | SMILES |
| --- | --- | --- | --- | --- | --- | --- | --- | --- | --- | --- | --- | --- |
| 230 | 700 | 25000 nM and > 150000 nM | 185 | 50 | 700 |  |  |  |  |  |  | CC1=C(CCC(=O)O)c2cc3nc(cc4[nH]c(cc5[nH]c(cc1n2)c(C)c5C(COC(=O)C1=CC1)OC(=O)C1=CC1)c(C)c4C(COC(=O)C1=CC1)OC(=O)C1=CC1)C(C)=C3CCC(=O)O (stereo not drawn) |
|  |  | 65000 nM | 400 |  |  | 85 | 700 | 1200 | 100 |  |  | CC1=C(CCC(=O)O)/C2=C/c3c(CCC(=O)O)c(C)c4[n]3[Mn][n]3/c(c(C)c(C(COC(=O)C5=CC5)OC(=O)C5=CC5)/c3=C/C3=NC(=C\4)/C(C(COC(=O)C4=CC4)OC(=O)C4C=C4)=C3C)=C\C1=N2 (stereo not drawn) |
|  | 2200 | > 70000 nM | 975 |  |  | 140 |  |  | 725 | 470 |  | CC1=C(CCC(=O)O)/C2=C/c3c(CCC(=O)O)c(C)c4[n]3[Cu][n]3/c(c(C)c(C(COC(=O)C5=CC5)OC(=O)C5=CC5)/c3=C/C3=NC(=C\4)/C(C(COC(=O)C4=CC4)OC(=O)C4=CC4)=C3C)=C\C1=N2 (stereo not drawn) |
